Experimental data reported in article PMC3954597 (Biochemistry, 2014).

Key:
Assay type in all cases: biochemical
PTPRO = target: T1, PTPRO (Homo sapiens, UniProt Q16827); test: PTP assay, PTPRO; conditions: for Km / kcat / kcat/KM x10^6: catalytic domain, 100 mM HEPES pH 7.4, monitored at 282 nm
T1 sequence (Q16827 938-1195 limits assumed): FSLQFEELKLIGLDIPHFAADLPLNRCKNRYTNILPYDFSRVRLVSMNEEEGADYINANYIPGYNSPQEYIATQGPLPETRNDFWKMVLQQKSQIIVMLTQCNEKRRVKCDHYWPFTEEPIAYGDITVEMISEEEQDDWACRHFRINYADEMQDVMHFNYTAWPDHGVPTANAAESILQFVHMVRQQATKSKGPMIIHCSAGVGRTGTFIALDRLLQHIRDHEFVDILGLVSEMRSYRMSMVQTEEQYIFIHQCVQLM

PTPH1 = target: T2, PTPH1 (Homo sapiens, UniProt P26045); test: PTP assay, PTPH1; conditions: for Km / kcat / kcat/KM x10^6: catalytic domain, 100 mM HEPES pH 7.4, monitored at 282 nm
T2 sequence (P26045 628-909): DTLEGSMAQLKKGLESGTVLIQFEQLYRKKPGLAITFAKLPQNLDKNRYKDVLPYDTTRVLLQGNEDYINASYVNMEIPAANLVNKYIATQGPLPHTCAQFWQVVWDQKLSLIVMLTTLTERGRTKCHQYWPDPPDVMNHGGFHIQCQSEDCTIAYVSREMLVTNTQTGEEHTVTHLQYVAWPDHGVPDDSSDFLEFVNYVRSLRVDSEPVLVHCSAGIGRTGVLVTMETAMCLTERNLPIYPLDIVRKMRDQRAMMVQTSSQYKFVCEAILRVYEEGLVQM

PTPD2 = target: T3, PTPD2 (Homo sapiens, UniProt Q15678); test: PTP assay, PTPD2; conditions: for Km / kcat / kcat/KM x10^6: catalytic domain, 100 mM HEPES pH 7.4, monitored at 282 nm
T3 sequence (Q15678 876-1187): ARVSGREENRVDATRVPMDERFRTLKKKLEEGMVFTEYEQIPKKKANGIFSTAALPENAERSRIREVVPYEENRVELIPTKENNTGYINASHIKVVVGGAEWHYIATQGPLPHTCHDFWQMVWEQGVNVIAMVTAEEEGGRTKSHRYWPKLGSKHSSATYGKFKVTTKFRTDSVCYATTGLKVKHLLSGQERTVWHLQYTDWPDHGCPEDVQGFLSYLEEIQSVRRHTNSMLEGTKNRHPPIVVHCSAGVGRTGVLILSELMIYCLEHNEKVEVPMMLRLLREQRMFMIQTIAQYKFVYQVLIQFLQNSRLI
Summary of the method: (§1)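 His-tagged catalytic domains were made in E. coli: PTPD2 aa 876–1187 and PTPRC aa 620–1236 with N-terminal tags, PTPD1 aa 875–1174 and SHP-2 aa 199–593 with C-terminal tags. Enzyme was added at 0.5–20000 nM final. A282 (Δε 1102 M−1 cm−1) was followed. Constants came from Michaelis–Menten fits of initial rates (<60 s), or from fits of progress curves run to substrate depletion.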

HePTP = target: T4, HePTP (Homo sapiens, UniProt P35236); test: PTP assay, HePTP
T4 sequence (P35236 43-356): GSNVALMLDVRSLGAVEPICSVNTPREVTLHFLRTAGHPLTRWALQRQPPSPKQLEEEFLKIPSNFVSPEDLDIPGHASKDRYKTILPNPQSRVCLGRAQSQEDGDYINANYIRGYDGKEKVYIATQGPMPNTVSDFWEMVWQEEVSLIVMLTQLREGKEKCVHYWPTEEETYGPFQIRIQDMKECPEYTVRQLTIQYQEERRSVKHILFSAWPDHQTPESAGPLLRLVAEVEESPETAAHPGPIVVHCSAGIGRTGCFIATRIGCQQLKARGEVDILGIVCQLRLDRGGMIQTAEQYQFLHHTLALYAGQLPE

PTPRD = target: T5, PTPRD (Homo sapiens, UniProt P23468); test: PTP assay, PTPRD
T5 sequence (P23468 1299-1899): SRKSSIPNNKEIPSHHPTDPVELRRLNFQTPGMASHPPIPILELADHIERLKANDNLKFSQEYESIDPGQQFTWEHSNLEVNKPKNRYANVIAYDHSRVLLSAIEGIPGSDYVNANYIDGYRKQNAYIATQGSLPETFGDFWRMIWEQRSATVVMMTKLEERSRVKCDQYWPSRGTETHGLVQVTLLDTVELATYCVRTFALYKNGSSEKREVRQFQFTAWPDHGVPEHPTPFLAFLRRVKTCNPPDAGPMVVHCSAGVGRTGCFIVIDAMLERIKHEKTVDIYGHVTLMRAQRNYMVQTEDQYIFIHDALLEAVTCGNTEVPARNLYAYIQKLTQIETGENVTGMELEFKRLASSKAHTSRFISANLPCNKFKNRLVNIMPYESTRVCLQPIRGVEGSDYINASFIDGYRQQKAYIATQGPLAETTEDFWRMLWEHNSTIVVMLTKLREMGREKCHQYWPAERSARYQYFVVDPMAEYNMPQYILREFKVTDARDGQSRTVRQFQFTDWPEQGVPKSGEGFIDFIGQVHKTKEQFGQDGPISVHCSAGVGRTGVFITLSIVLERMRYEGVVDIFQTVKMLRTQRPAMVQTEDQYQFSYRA

PTPD1 = target: T6, PTPD1 (Homo sapiens, UniProt Q16825); test: PTP assay, PTPD1
T6 sequence (Q16825 875-1174): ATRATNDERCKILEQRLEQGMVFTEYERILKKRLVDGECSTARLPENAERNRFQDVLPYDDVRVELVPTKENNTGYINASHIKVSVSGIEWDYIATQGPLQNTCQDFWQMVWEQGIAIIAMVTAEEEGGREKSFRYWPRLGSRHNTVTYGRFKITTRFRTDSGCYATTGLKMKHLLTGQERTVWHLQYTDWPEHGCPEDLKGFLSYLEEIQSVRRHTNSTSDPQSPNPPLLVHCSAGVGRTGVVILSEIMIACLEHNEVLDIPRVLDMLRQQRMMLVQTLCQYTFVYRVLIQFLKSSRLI
Summary of the method: as §1

[1] = kcat/KM of neutral peptide over basic Ac-YRKRFpYRYKF-NH2
[2] = catalytic domain, 100 mM HEPES pH 7.4, monitored at 282 nm
[3] = kcat/KM of acidic peptide over basic Ac-YRKRFpYRYKF-NH2
[4] = kcat/KM of acidic peptide over neutral Ac-SASASpYSASA-NH2

Substance | Km (PTPRO) [µM] | kcat (PTPRO) [s⁻¹] | kcat/KM x10^6 (PTPRO) | Km (PTPH1) [µM] | kcat (PTPH1) [s⁻¹] | kcat/KM x10^6 (PTPH1) | Km (PTPD2) [µM] | kcat (PTPD2) [s⁻¹] | kcat/KM x10^6 (PTPD2) | kcat/KM x10^6 (HePTP; [2]) | kcat/KM x10^6 (PTPRD; [2]) | kcat/KM x10^6 (PTPD1; [2]) | also measured
Ac-SASASpYSASA-NH2 | 250 ± 10 | 240 ± 8 | 0.94 x10^6 M^−1 s^−1 | 5.8 ± 0.7 | 2.5 ± 0.2 | 0.44 x10^6 M^−1 s^−1 | 9.4 ± 0.4 | 0.12 ± 0.006 | 0.013 x10^6 M^−1 s^−1 | 0.0006 x10^6 M^−1 s^−1 | 0.00068 x10^6 M^−1 s^−1 | 0.0000038 x10^6 M^−1 s^−1 | Neutral/Basic ratio of kcat/KM values (PTPRO; [1]): 18; Neutral/Basic ratio of kcat/KM values (PTPD2; [1]): 160; Neutral/Basic ratio of kcat/KM values (PTPRD; [1]): 1; Neutral/Basic ratio of kcat/KM values (PTPD1; [1]): 0.7
Ac-YDEDFpYDYEF-NH2 | 5.7 ± 0.8 | 200 ± 10 | 35 x10^6 M^−1 s^−1 | 0.28 ± 0.02 | 2.4 ± 0.06 | 8.8 x10^6 M^−1 s^−1 | 0.7 ± 0.09 | 0.073 ± 0.003 | 0.11 x10^6 M^−1 s^−1 | 0.025 x10^6 M^−1 s^−1 | 0.014 x10^6 M^−1 s^−1 | 0.0012 x10^6 M^−1 s^−1 | Acidic/Basic ratio of kcat/KM values (PTPRO; [3]): 660; Acidic/Neutral ratio of kcat/KM values (PTPRO; [4]): 37; Acidic/Basic ratio of kcat/KM values (PTPH1; [3]): 2600; Acidic/Neutral ratio of kcat/KM values (PTPH1; [4]): 20; Acidic/Basic ratio of kcat/KM values (PTPD2; [3]): 1300; Acidic/Neutral ratio of kcat/KM values (PTPD2; [4]): 8; Km (HePTP; [2]): 280 ± 25 µM; kcat (HePTP; [2]): 7.0 ± 0.3 s⁻¹; Acidic/Basic ratio of kcat/KM values (HePTP; [3]): 2500; Acidic/Neutral ratio of kcat/KM values (HePTP; [4]): 42; Km (PTPRD; [2]): > 60 µM; kcat (PTPRD; [2]): >0.86 s⁻¹; Acidic/Basic ratio of kcat/KM values (PTPRD; [3]): 21; Acidic/Neutral ratio of kcat/KM values (PTPRD; [4]): 21; Km (PTPD1; [2]): 26 ± 5 µM; kcat (PTPD1; [2]): 0.032 ± 0.005 s⁻¹; Acidic/Basic ratio of kcat/KM values (PTPD1; [3]): 220; Acidic/Neutral ratio of kcat/KM values (PTPD1; [4]): 330
Ac-YRKRFpYRYKF-NH2 | – | – | 0.053 x10^6 M^−1 s^−1 | – | – | 0.0033 x10^6 M^−1 s^−1 | – | – | 0.000082 x10^6 M^−1 s^−1 | 0.000010 x10^6 M^−1 s^−1 | 0.0007 x10^6 M^−1 s^−1 | 0.0000057 x10^6 M^−1 s^−1 | –
